Measurements as given in ChEMBL document CHEMBL1121537, “Anticoccidial derivatives of 6-azauracil. 3. Synthesis, high activity, and short plasma half-life of 1-phenyl-6-azauracils containing sulfonamide substituents” (J Med Chem, 1980).

How the values were obtained:
[1] = tested on: Eimeria tenella; experiment: Minimum effective concentration required to prevent formation of detectable lesions in Eimeria tenella infected leghorn cockerels.; assay type: functional; details: read-out: MEC
Summary of the method: (§1)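 Leghorn cockerels infected with Eimeria tenella, screened by a modified version of a published screening method. The minimum effective concentration, in ppm, is the lowest level that prevents detectable lesions.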

[2] = species: Gallus gallus; experiment: Minimum effective concentration required to prevent formation of detectable lesions in Eimeria tenella infected leghorn cockerels; assay type: functional; summary of the method: as §1
[3] = tested on: Eimeria tenella; experiment: The compound was evaluated for the variations in the vulnerability to Eimeria tenella; assay type: functional; details: read-out: MEC
[4] = tested on: Eimeria acervulina; experiment: The compound was evaluated for the variations in the vulnerability to Eimeria acervulina; assay type: functional; details: read-out: MEC
[5] = species: Gallus gallus; experiment: Minimum effective concentration required to prevent formation of detectable lesions in Eimeria tenella infected leghorn cockerels; value ranges from 15 to 30; assay type: functional; summary of the method: as §1
[6] = tested on: Gallus gallus; experiment: Plasma level measured 3h after oral administration of 4-5 mg/kg body weight in young cockerels; assay type: functional, organism-based
Summary of the method: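 Young cockerels, about 10 days old, given 4-5 mg/kg body weight orally; drug level in plasma measured 3 h after dosing, in mcg/mL.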

[7] = Half life in plasma of young cockerels; assay type: ADME, organism-based, Gallus gallus; details: male, chicken
Summary of the method: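 Plasma half-life in young cockerels, about 10 days old, determined by a previously described method.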

[8] = tested on: Eimeria tenella; experiment: The compound was evaluated for the variations in the vulnerability to Eimeria tenella,; assay type: functional; details: read-out: MEC
[9] = species: Gallus gallus; experiment: The compound was evaluate for the minimum amount required to prevent formation of detectable disease lesions against Eimeria tenella infections.; assay type: functional; summary of the method: as §1
[10] = tested on: Eimeria acervulina; experiment: The compound was evaluated for the variations in the vulnerability to Eimeria acervulina; value ranges from 15-30; assay type: functional; details: read-out: MEC
[11] = tested on: Eimeria maxima; experiment: The compound was evaluated for the variations in the vulnerability to Eimeria maxima; assay type: functional; details: read-out: MEC
[12] = species: Gallus gallus; experiment: Minimum effective concentration required to prevent formation of detectable lesions in Eimeria tenella infected leghorn cockerels; Value ranges from 60-120; assay type: functional; summary of the method: as §1
[13] = tested on: Eimeria brunetti; experiment: The compound was evaluated for the variations in the vulnerability to Eimeria brunetti; assay type: functional; details: read-out: MEC
[14] = tested on: Eimeria necatrix; experiment: The compound was evaluated for the variations in the vulnerability to Eimeria necatrix; assay type: functional; details: read-out: MEC
[15] = Half life in plasma of older birds; assay type: ADME, organism-based, Gallus gallus; details: chicken
Summary of the method: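 Plasma half-life in older birds, about 9-10 weeks old, determined by a previously described method.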

[16] = tested on: Gallus gallus; experiment: Plasma level measured 3h after oral administration of 4-5 mg/kg body weight in older birds; assay type: functional, organism-based
Summary of the method: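 Older birds, about 9-10 weeks old, given 4-5 mg/kg body weight orally; drug level in plasma measured 3 h after dosing, in mcg/mL.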

Row | Structure (SMILES) | minimal effective concentration [1] [µg/mL] | other results
1 | CN(C)S(=O)(=O)c1ccc(-n2ncc(=O)[nH]c2=O)cc1Cl | 250 | 
2 | Cc1ccc(NS(=O)(=O)c2ccc(-n3ncc(=O)[nH]c3=O)cc2Cl)cc1Cl | > 250 | 
3 | Cc1cc(-n2ncc(=O)[nH]c2=O)ccc1S(=O)(=O)N(C)C1CCCC1 | > 120 | 
4 | O=c1cnn(-c2ccc(S(=O)(=O)N3CCC(Cc4ccccc4)CC3)c(Cl)c2)c(=O)[nH]1 | > 250 | 
5 | O=c1cnn(-c2ccc(S(=O)(=O)NCc3ccccc3Cl)c(Cl)c2)c(=O)[nH]1 | > 250 | 
6 | O=C1CCN(S(=O)(=O)c2ccc(-n3ncc(=O)[nH]c3=O)cc2Cl)CC1 | > 250 | 
7 | CN(C1CCCC1)S(=O)(=O)c1ccc(-n2ncc(=O)[nH]c2=O)cc1Cl | > 120 | 
8 | Cc1cc(Cl)cc(NS(=O)(=O)c2ccc(-n3ncc(=O)[nH]c3=O)cc2Cl)c1 | > 250 | 
9 | COCCN(CCOC)S(=O)(=O)c1c(C)cc(-n2ncc(=O)[nH]c2=O)cc1C | 250 | 
10 | CCOC(=O)N1CCN(S(=O)(=O)c2ccc(-n3ncc(=O)[nH]c3=O)cc2Cl)CC1 | > 250 | 
11 | CN(Cc1ccc(Cl)cc1)S(=O)(=O)c1ccc(-n2ncc(=O)[nH]c2=O)cc1Cl | 500 | 
12 | CN(CCO)S(=O)(=O)c1ccc(-n2ncc(=O)[nH]c2=O)cc1Cl | > 120 | 
13 | O=c1cnn(-c2ccc(S(=O)(=O)N3CCSCC3)c(Cl)c2)c(=O)[nH]1 | 60 | 
14 | Cc1cccc(-n2ncc(=O)[nH]c2=O)c1 |  | MEC [2]: >120 p.p.m.
15 | NS(=O)(=O)c1ccc(NS(=O)(=O)c2ccc(-n3ncc(=O)[nH]c3=O)cc2)cc1 | 500 | 
16 | CCN(CC)S(=O)(=O)c1c(C)cc(-n2ncc(=O)[nH]c2=O)cc1Cl | 250 | 
17 | Cc1cc(-n2ncc(=O)[nH]c2=O)ccc1S(=O)(=O)N1CCOCC1 |  | minimal effective concentration [3]: 15 µg/mL; minimal effective concentration [4]: 30 µg/mL; MEC [5]: 15 p.p.m.; Plasma level [6]: 3.1 µg/mL; half-life [7]: 1.1 h
18 | O=c1cnn(-c2ccc(S(=O)(=O)Nc3c(F)c(F)c(F)c(F)c3F)c(Cl)c2)c(=O)[nH]1 | > 60 | 
19 | Cc1cc(-n2ncc(=O)[nH]c2=O)cc(C)c1S(=O)(=O)Cl | 250 | 
20 | Cc1cc(-n2ncc(=O)[nH]c2=O)ccc1S(=O)(=O)N1CCN(C=O)CC1 | 500 | 
21 | O=c1cnn(-c2ccc(S(=O)(=O)N(Cc3ccccc3)Cc3ccccc3)c(Cl)c2)c(=O)[nH]1 | > 250 | 
22 | Cc1cc(-n2ncc(=O)[nH]c2=O)cc(Cl)c1S(=O)(=O)N1CCSCC1 | 120 | 

Row | Structure (SMILES) | minimal effective concentration [1] [µg/mL] | other results
23 | O=c1cnn(-c2cc(Cl)c(N3CCOCC3)c(Cl)c2)c(=O)[nH]1 |  | minimal effective concentration [8]: 15 µg/mL; MEC [9]: 15 p.p.m.; minimal effective concentration [10]: 30 µg/mL; minimal effective concentration [11]: 15 µg/mL
24 | CC(C)(C)CC(C)(C)NS(=O)(=O)c1ccc(-n2ncc(=O)[nH]c2=O)cc1 | > 120 | 
25 | NS(=O)(=O)c1ccc(-n2ncc(=O)[nH]c2=O)cc1Cl | > 120 | 
26 | O=c1cnn(-c2ccc(S(=O)(=O)N3CCSC3)c(Cl)c2)c(=O)[nH]1 | > 120 | 
27 | CN(Cc1ccccc1)S(=O)(=O)c1ccc(-n2ncc(=O)[nH]c2=O)cc1Cl |  | MEC [12]: 60 p.p.m.
28 | O=c1cnn(-c2ccc(S(=O)(=O)Cl)cc2)c(=O)[nH]1 | > 250 | 
29 | CCCN(CCC)S(=O)(=O)c1ccc(-n2ncc(=O)[nH]c2=O)cc1Cl | > 250 | 
30 | CCCN(C)S(=O)(=O)c1ccc(-n2ncc(=O)[nH]c2=O)cc1Cl | 250 | 
31 | O=c1cnn(-c2ccc(S(=O)(=O)NC3CCCCC3)c(Cl)c2)c(=O)[nH]1 | > 500 | 
32 | O=c1cnn(-c2ccc(S(=O)(=O)N3CCOCC3)cc2)c(=O)[nH]1 | > 250 | 
33 | C=CCN(C)S(=O)(=O)c1ccc(-n2ncc(=O)[nH]c2=O)cc1Cl | 60 | 
34 | O=c1cnn(-c2ccc(S(=O)(=O)N3CCOCC3)c(Cl)c2)c(=O)[nH]1 | 30 | minimal effective concentration [3]: 30 µg/mL; minimal effective concentration [4]: 120 µg/mL; Plasma level [6]: 1.9 µg/mL; half-life [7]: 2.1 h
35 | Cc1cc(-n2ncc(=O)[nH]c2=O)cc(Cl)c1S(=O)(=O)N1CCOCC1 | 10 | minimal effective concentration [3]: 10 µg/mL; minimal effective concentration [4]: 60 µg/mL; Plasma level [6]: 0.38 µg/mL; half-life [7]: 1 h
36 | O=c1cnn(-c2ccc(S(=O)(=O)N3CCC(O)CC3)c(Cl)c2)c(=O)[nH]1 | > 250 | 
37 | Cc1cc(-n2ncc(=O)[nH]c2=O)cc(C)c1S(=O)(=O)N1CCOCC1 | 15 | minimal effective concentration [3]: 15 µg/mL; minimal effective concentration [4]: 50 µg/mL; Plasma level [6]: 0.95 µg/mL; minimal effective concentration [13]: 30 µg/mL; half-life [7]: 1.5 h; minimal effective concentration [14]: 15 µg/mL
38 | Cc1cc(Cl)cc(-n2ncc(=O)[nH]c2=O)c1 | 15 | half-life [15]: 20 h; Plasma level [16]: 21.7 µg/mL
39 | O=c1cnn(-c2ccc(S(=O)(=O)NC3CCCCCCC3)c(Cl)c2)c(=O)[nH]1 | > 250 | 
40 | CCCCN(CC#N)S(=O)(=O)c1ccc(-n2ncc(=O)[nH]c2=O)cc1Cl | > 120 | 
41 | Cc1cc(-n2ncc(=O)[nH]c2=O)cc(C)c1S(=O)(=O)N1CCCC1 | 60 | 
42 | COc1ccc(NS(=O)(=O)c2c(C)cc(-n3ncc(=O)[nH]c3=O)cc2C)cc1 | > 250 | 
43 | Cc1cc(-n2ncc(=O)[nH]c2=O)cc(C)c1S(=O)(=O)N(C)Cc1ccccc1 | 60 | 
44 | CCCN(C)S(=O)(=O)c1c(C)cc(-n2ncc(=O)[nH]c2=O)cc1C | 120 | 

Row | Structure (SMILES) | minimal effective concentration [1] [µg/mL] | other results
45 | O=c1cnn(-c2cc(Cl)c(S(=O)(=O)N3CCOCC3)c(Cl)c2)c(=O)[nH]1 |  | minimal effective concentration [3]: 15 µg/mL; MEC [9]: 30 p.p.m.; minimal effective concentration [4]: 30 µg/mL
46 | COc1c(Cl)cc(-n2ncc(=O)[nH]c2=O)cc1Cl | 250 | half-life [7]: 2 h
47 | O=c1cnn(-c2cc(Br)c(S(=O)(=O)N3CCOCC3)c(Br)c2)c(=O)[nH]1 | > 30 | 
48 | Cc1cc(-n2ncc(=O)[nH]c2=O)cc(Cl)c1S(=O)(=O)N(C)C | 60 | 
49 | O=c1cnn(-c2cc(Cl)cc(Cl)c2)c(=O)[nH]1 | 4 | Plasma level [6]: 14.5 µg/mL; half-life [15]: 150 h; Plasma level [16]: 24.3 µg/mL; half-life [7]: 56 h
50 | O=c1cnn(-c2ccc(S(=O)(=O)N3CCCCC3)c(Cl)c2)c(=O)[nH]1 | 250 | 
51 | CN(c1ccccc1)S(=O)(=O)c1ccc(-n2ncc(=O)[nH]c2=O)cc1Cl | > 250 | 
52 | O=c1cnn(-c2ccc(S(=O)(=O)Nc3cccc(Cl)c3)c(Cl)c2)c(=O)[nH]1 | > 500 | 
53 | O=c1cnn(-c2cccc(Cl)c2)c(=O)[nH]1 | 120 | 
54 | O=c1cnn(-c2ccc(S(=O)(=O)N3CCCC3)c(Cl)c2)c(=O)[nH]1 | 250 | 
55 | Cc1cc(C)cc(-n2ncc(=O)[nH]c2=O)c1 | 30 | Plasma level [6]: 8.1 µg/mL; half-life [15]: 12 h; Plasma level [16]: 22.4 µg/mL; half-life [7]: 6 h
56 | CCN(C(C)C)S(=O)(=O)c1ccc(-n2ncc(=O)[nH]c2=O)cc1C | 500 | 
57 | O=c1cnn(-c2ccc(S(=O)(=O)N3CCCCC3)cc2)c(=O)[nH]1 | 250 | 
58 | CCN(C)S(=O)(=O)c1ccc(-n2ncc(=O)[nH]c2=O)cc1Cl | 120 | 
59 | C=CCN(C)S(=O)(=O)c1ccc(-n2ncc(=O)[nH]c2=O)cc1C | 120 | 
60 | C=CCN(CC=C)S(=O)(=O)c1ccc(-n2ncc(=O)[nH]c2=O)cc1Cl | 250 | 
61 | O=c1cnn(-c2ccccc2)c(=O)[nH]1 | 500 | half-life [7]: 8 h
62 | Cc1cc(-n2ncc(=O)[nH]c2=O)cc(C)c1S(=O)(=O)N(C)C | 60 | 
63 | CCOC(CN(CC(OCC)OCC)S(=O)(=O)c1ccc(-n2ncc(=O)[nH]c2=O)cc1Cl)OCC | 250 | 
64 | O=c1cnn(-c2cc(Cl)c(Cl)c(Cl)c2)c(=O)[nH]1 | 4 | 
